This note sets out measurements from ChEMBL document CHEMBL2417383, “Assay platform for clinically relevant metallo-β-lactamases” (J Med Chem, 2013).

By Km is commonly meant the concentration of substrate that gives half-maximal velocity. Usually kcat stands for the number of substrate molecules converted per active site and unit of time at saturation.

Data set [1] in a line: Inhibition of recombinant SPM-1 (unknown origin) expressed in Escherichia coli BL21 (DE3) cells using FC4 as substrate assessed as residual activity at 1 mM preincubated for 10 mins prior to substrate addition by fluorescence-based assay relative to control. The essentials:
(§1)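 Mature SPM-1, E. coli codon-optimized, with N-terminal His6 tag cleavable by 3C protease, was expressed from pOPINF in E. coli BL21(DE3) pLysS in 2TY and purified to >95%. […] Fluorescence was read at λex 380/λem 460 nm and residual activity calculated.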

The nature of data set [2]: Chemical stability of the compound in buffer assessed as compound hydrolysis after 8 hrs. Type of data set: physicochemical. An outline of the steps: (§2)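 Substrate autohydrolysis was followed in aqueous assay buffer at room temperature over time, up to at least 8 h.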
Data set [3] in a line: Chemical stability of the compound in aqueous solution. Type of data set: physicochemical. As to conditions: buffer. An outline of the steps: as §2
In data set [4] the test system is BL21-DE3. The experiment in a line: Inhibition of recombinant SPM-1 (unknown origin) expressed in Escherichia coli BL21 (DE3) cells using FC4 as substrate assessed as residual activity at 200 uM preincubated for 10 mins prior to substrate addition by fluorescence-based assay relative to control. The essentials: as §1
Data set [5] deals with BL21-DE3.
Data set [6] has as its system BL21-DE3. This is another data set of the same source.
Data set [7] has as its system BL21-DE3. This is another data set of the same source.
Data set [8] has as its system BL21-DE3. The source holds these as a separate data set.
Data set [9] concerns BL21-DE3. The source holds these as a separate data set.

A value given as a limit tells only on which side of the number the result lay.

Regarding `CC(C)[C@H](NC(=O)c1nc(Cl)c2ccccc2c1O)C(=O)O`, in data set [1], the Activity was 16%.
On to `O=C(O)C[C@H](NC(=O)c1nc(Cl)c2ccccc2c1O)C(=O)O`, for which the Activity in data set [1] is less than 5%.
Take `O=C(O)CC[C@H](NC(=O)c1nc(Cl)c2ccccc2c1O)C(=O)O`: the Activity in data set [1] was less than 5%.
In the case of `O=C(Cc1ccccc1)N[C@@H]1C(=O)N2C(C(=O)O)=C(COc3ccc4ccc(=O)oc4c3)C[S+]([O-])[C@H]12` (stereo partly specified), the Stability entry in [2] and in data set [3] was “Stable” throughout.
For `CC(C)C[C@H](NC(=O)c1nc(Cl)c2ccccc2c1O)C(=O)O`, the Activity in [1] is less than 5%; in data set [4], 26%.
For the compound `O=C(N[C@@H](Cc1c[nH]c2ccccc12)C(=O)O)c1nc(Cl)c2ccccc2c1O`, the Activity in [1] was less than 5%.
Same read-out and setting: with `O=C(N[C@H](Cc1c[nH]c2ccccc12)C(=O)O)c1nc(Cl)c2ccccc2c1O` the figure was less than 5%.
For the compound `CC(C)C[C@@H](NC(=O)c1nc(Cl)c2ccccc2c1O)C(=O)O`, the Activity in data set [1] was less than 5%; in data set [4], 32%.
Take `O=C(Cc1ccccc1)N[C@@H]1C(=O)N2C(C(=O)O)=C(COc3ccc4ccc(=O)oc4c3)CS(=O)(=O)[C@H]12`: the Stability entry in data set [2] and in data set [3] was “Stable” throughout.
As for `O=C(Cc1cccs1)N[C@@H]1C(=O)N2C(C(=O)O)=C(/C=C/c3ccc([N+](=O)[O-])cc3[N+](=O)[O-])CS[C@H]12`, the Km in data set [5] stood at 8.8 µM; in [6], 7.2 µM; in [7] it was 55.7 µM; in [8], 16 µM; in [9] it was 8.1 µM. Also, the kcat turned out to be 25.3 s⁻¹ in data set [5]; 226 s⁻¹ in data set [6]; 2790 s⁻¹ in data set [7]; 0.7 s⁻¹ in data set [8]; 14.9 s⁻¹ in data set [9].
As to `CC(C)[C@@H](NC(=O)c1nc(Cl)c2ccccc2c1O)C(=O)O`, the Activity in data set [1] was determined as 16%.
Same read-out and setting: then `O=C(O)C[C@@H](NC(=O)c1nc(Cl)c2ccccc2c1O)C(=O)O`, with less than 5%; and `O=C(O)CC[C@@H](NC(=O)c1nc(Cl)c2ccccc2c1O)C(=O)O`, with less than 5%.
